Three molecules from paper PMC8361981 (Chemistry (Weinheim an Der Bergstrasse, Germany), 2021) can be followed below.

Data set [1] can be described thus: Cytotoxicity in MT-4 cells. The data set is classed as cell-based. The conditions noted are these: human. In short, it runs like this:
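Cytostatic read-out alongside the HIV cytopathicity assay. CC50 is the concentration that inhibits CD4 T cell proliferation by 50 %. Selectivity index is CC50/EC50.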

The subject of data set [2] is HIV-2 (ROD). Kind of data set: Anti-HIV-2. The data set is classed as cell-based. The conditions noted are these: Human immunodeficiency virus 2, CD4+ T cell, read-out: EC50 HIV-2/ROD.
The test system of data set [3] is HIV-1 (NL4.3). Kind of data set: Anti-HIV-1. It counts as cell-based. The conditions noted are these: for EC50: Human immunodeficiency virus 1, CD4+ T cell, read-out: EC50 HIV-1/NL4.3.
Data set [4] concerns the target recombinant HIV-1 IIIB gp120 (Human immunodeficiency virus type 1 group M subtype B, UniProt P04578). Kind of data set: Surface plasmon resonance. It counts as binding. In short, it runs like this:
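Recombinant HIV-1 IIIB gp120, produced in Chinese hamster ovary cells, was immobilised as a monomer on a sensor chip. Test compound was passed over at 0.1–6.25 μM in two-fold dilution steps. Real-time binding responses were fitted to a 1:1 Langmuir model to obtain affinity and kinetic constants.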
Background: Surface plasmon resonance follows binding to a sensor surface in real time, without labels.

Data set [5] deals with EV71 BrCr laboratory-adapted strain. Briefly: Anti-EV71 assay, BrCr laboratory-adapted strain in RD cells. It counts as cell-based, Enterovirus A71. In short, it runs like this:
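Enterovirus A71 BrCr (laboratory-adapted) was grown in rhabdomyosarcoma (RD) cells with test compound. EC50 is the concentration reducing virus-induced cytopathic effect by 50%. CC50 is the 50% loss of viability in compound-treated, uninfected RD cells run in a similar setup. SI = CC50/EC50.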

Data set [6] can be described thus: Cell viability of compound-treated, uninfected RD cells. It counts as cell-based. To be noted: human, uninfected rhabdomyosarcoma (RD) cells. A digest of the protocol: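 Compound-treated, uninfected RD cells run in a setup parallel to the EV71 BrCr cytopathic-effect reduction assay in RD cells. CC50 is the concentration giving a 50 % reduction in cell viability. Selectivity index is CC50/EC50.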

The structures appear in SMILES notation. Some results are limits rather than exact numbers.

For orientation: CC50 means the concentration at which the toxic effect on the cells reaches its halfway point. A lower CC50 goes with harm at low concentration. For orientation: Kd means a measure of binding affinity in units of concentration.

In data set [1], `CN[C@@H]1[C@H](O[C@@H]2OC[C@@H](O)[C@H](O)[C@H]2O)[C@@H](O)[C@H](O[C@H]2c3cc(C)c(C(=O)N[C@H](C)C(=O)O)c(O)c3-c3c(cc4c(c3O)C(=O)c3cc(OC)cc(O)c3C4=O)[C@@H]2O)O[C@@H]1C` [Pradimicin A (PRM‐A), Pradimicin A] gave a cytotoxic concentration (CC50) at 5 days above 100 µM. The EC50 in data set [2] came out at 5.9 ± 3.7 µM; in data set [3], 3.3 ± 1.2 µM. Besides, the “SI selectivity index (CC50/EC50)” value in data set [3] (anti-HIV, Table 1) was above 30.3. Further, the dissociation constant (Kd) in data set [4] amounted to 6.52 ± 0.11 µM. Moreover, the kd in data set [4] (SPR, 1:1 Langmuir model, four replicates, 25 °C) is given as 12.64±2.92 (10^−3)(1/s). For the same molecule, in data set [4] (SPR, concentration-dependent), the “binding to gp120 (in words)” value is “binds to gp120”. The kon in data set [4] (read-out: ka) is 1930 ± 420 M⁻¹ s⁻¹.

`C[C@H](Cn1cnc2c(N)ncnc21)OCP(=O)(O)O` [Tenofovir (PMPA), Tenofovir]: the cytotoxic concentration (CC50) at 5 days in data set [1] is above 100 µM. For the same molecule, the EC50 stood at 1 µM in data set [2] and 4.74 µM in data set [3].

Regarding `CCOC(=O)c1ccc(OCCC2CCN(c3ccc(C)nn3)CC2)cc1` [Pirodavir], in data set [5] (EV71 BrCr in RD cells, Table 3), the “SI selectivity index (CC50/EC50)” value is on record as above 333. Further, the EC50 in data set [5] (Enterovirus A, EV71, RD, read-out: EC50 EV71 BrCr) came to 0.3 ± 0.1 µM. Also, in data set [6], the CC50 at 3 days is above 100 µM.
